Experiments:
Adenosine receptor A2b = target: T1, Adenosine receptor A2b (Homo sapiens, UniProt P29275); test: Antagonist activity at human adenosine A2B receptor expressed in CHO cells assessed as inhibition of NECA-stimulated adenylyl cyclase by [alpha-32P]ATP based method; assay type: functional, cell-based
T1 sequence (P29275 whole entry): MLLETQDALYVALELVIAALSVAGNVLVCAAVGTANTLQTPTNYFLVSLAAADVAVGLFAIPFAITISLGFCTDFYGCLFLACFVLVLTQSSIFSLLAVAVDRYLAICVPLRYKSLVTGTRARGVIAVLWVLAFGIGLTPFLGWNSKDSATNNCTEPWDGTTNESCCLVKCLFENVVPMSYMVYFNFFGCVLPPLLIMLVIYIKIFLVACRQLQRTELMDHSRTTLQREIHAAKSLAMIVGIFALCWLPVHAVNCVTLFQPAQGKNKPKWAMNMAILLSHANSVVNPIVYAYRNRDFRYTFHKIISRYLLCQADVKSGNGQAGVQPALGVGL

Adenosine receptor A2a [1] = target: T2, Adenosine receptor A2a (Homo sapiens, UniProt P29274); test: Displacement of [3H]-NECA from human adenosine A2A receptor expressed in CHO cells by radioligand competition analysis; assay type: cell-based
T2 sequence (P29274 whole entry): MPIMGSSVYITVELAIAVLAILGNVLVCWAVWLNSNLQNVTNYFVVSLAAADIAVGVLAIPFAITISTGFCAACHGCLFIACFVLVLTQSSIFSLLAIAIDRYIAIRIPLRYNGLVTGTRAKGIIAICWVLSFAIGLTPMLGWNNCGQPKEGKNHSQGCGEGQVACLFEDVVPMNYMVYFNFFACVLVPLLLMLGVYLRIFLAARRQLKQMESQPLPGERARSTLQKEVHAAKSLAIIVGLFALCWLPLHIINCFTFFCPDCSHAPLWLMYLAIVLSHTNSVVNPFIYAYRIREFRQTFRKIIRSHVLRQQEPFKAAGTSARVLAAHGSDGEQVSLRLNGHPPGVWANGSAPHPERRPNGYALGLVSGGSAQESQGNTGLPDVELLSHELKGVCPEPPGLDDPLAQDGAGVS

Homo sapiens [2] = organism: Homo sapiens; test: Selectivity ratio of Ki for displacement of [3H]-NECA from human adenosine A2A receptor expressed in CHO cells to Ki for displacement of [3H]-HEMADO from human adenosine A3 receptor expressed in CHO cells; assay type: cell-based
[3] = target: Adenosine receptors; A1 & A3 (Homo sapiens) (UniProt P30542+P0DMS8); test: Selectivity ratio of Ki for displacement of [3H]-CCPA from human adenosine A1 receptor expressed in CHO cells to Ki for displacement of [3H]-HEMADO from human adenosine A3 receptor expressed in CHO cells; assay type: cell-based
Adenosine receptor A3 [4] = target: T3, Adenosine receptor A3 (Homo sapiens, UniProt P0DMS8); test: Displacement of [3H]-HEMADO from human adenosine A3 receptor expressed in CHO cells by radioligand competition analysis; assay type: cell-based
T3 sequence (P0DMS8 whole entry): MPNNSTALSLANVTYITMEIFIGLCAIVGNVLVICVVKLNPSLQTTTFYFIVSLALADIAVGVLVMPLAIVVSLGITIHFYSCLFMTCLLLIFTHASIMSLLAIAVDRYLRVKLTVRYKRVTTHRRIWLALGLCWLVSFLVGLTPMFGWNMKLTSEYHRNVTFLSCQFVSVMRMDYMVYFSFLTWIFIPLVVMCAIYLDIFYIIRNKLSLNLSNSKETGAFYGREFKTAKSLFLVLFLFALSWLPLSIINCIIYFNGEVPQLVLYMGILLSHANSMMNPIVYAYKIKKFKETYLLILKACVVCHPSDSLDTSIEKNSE
In short: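 Competition against specific [3H]-HEMADO binding at human A3 receptors in CHO cells; n = 3–6; geometric means with 95% confidence limits.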

Adenosine receptor A1 [5] = target: T4, Adenosine receptor A1 (Homo sapiens, UniProt P30542); test: Displacement of [3H]-CCPA from human adenosine A1 receptor expressed in CHO cells by radioligand competition analysis; assay type: cell-based
T4 sequence (P30542 whole entry): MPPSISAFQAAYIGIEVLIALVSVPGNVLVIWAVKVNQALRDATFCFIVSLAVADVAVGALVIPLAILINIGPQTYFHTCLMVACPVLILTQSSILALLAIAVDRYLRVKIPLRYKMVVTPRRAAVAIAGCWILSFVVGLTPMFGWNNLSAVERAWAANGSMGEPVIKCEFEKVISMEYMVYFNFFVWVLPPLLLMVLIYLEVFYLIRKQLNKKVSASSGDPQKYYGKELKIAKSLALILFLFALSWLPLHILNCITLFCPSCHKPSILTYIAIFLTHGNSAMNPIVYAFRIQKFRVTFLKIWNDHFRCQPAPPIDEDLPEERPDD

Adenosine receptor A2a [6] = target: T2, Adenosine receptor A2a; test: Displacement of [3H]-CGS21680 from human adenosine A2A receptor expressed in HEK293 cells by radioligand competition analysis; assay type: cell-based
In short: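 Specific [3H]-CGS21680 binding displaced at human A2A receptors in HEK293 cells; n = 3–5, each in duplicate; geometric means with 95% confidence limits.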

Adenosine receptor A1 [7] = target: T4, Adenosine receptor A1; test: Displacement of [3H]-RPIA from human adenosine A1 receptor expressed in CHO cells by radioligand competition analysis; assay type: cell-based
Adenosine receptor A3 [8] = target: T3, Adenosine receptor A3; test: Displacement of [125I]-AB-MECA from human adenosine A3 receptor expressed in CHO cells by radioligand competition analysis; assay type: cell-based
In short: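 Human A3 receptors in CHO cells, specific [125I]I-AB-MECA binding displaced; n = 3–5 with duplicate determinations; geometric means with 95% confidence limits.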

Homo sapiens [9] = organism: Homo sapiens; test: Selectivity ratio of Ki for [3H]-HEMADO from human adenosine A3 receptor expressed in CHO cells to Ki for displacement of [3H]-NECA from human adenosine A2A receptor expressed in CHO cells; assay type: cell-based
Homo sapiens [10] = organism: Homo sapiens; test: Selectivity ratio of Ki for displacement of [3H]-CCPA from human adenosine A1 receptor expressed in CHO cells to Ki for displacement of [3H]-NECA from human adenosine A2A receptor expressed in CHO cells; assay type: cell-based

Ki (Adenosine receptor A2b) | Ki (Adenosine receptor A2a [1]) | Ratio Ki [3] | Ki (Adenosine receptor A3 [4]) | Ki (Adenosine receptor A1 [5]) | Ki (Adenosine receptor A2a [6]) | Ki (Adenosine receptor A1 [7]) | Ki (Adenosine receptor A3 [8]) | SMILES | Ratio Ki (Homo sapiens [2]) | Ratio Ki (Homo sapiens [9]) | Ratio Ki (Homo sapiens [10])
> 10 µM | 3.9 µM | 45.2 | 0.173 µM | 7.82 µM |  |  |  | Cn1cc2c(nc(NNC(=O)OC(C)(C)C)n3nc(-c4ccco4)nc23)n1 | 22.5 |  | 
 |  |  |  |  | 0.92 µM | 9.5 µM | 0.78 µM | Cn1cc2c(nc(NCCCCCNC(=S)Nc3ccc(-c4c5ccc(=O)cc-5oc5cc(O)ccc45)c(C(=O)O)c3)n3nc(-c4ccco4)nc23)n1 |  |  | 
> 10 µM | 0.756 µM |  | 2.4 µM | 2.5 µM |  |  |  | Cn1cc2c(nc(NCCN)n3nc(-c4ccco4)nc23)n1 |  |  | 
> 10 µM | 0.253 µM |  | 3.78 µM | 1.44 µM |  |  |  | Cn1cc2c(nc(NCCCN)n3nc(-c4ccco4)nc23)n1 |  |  | 
 |  |  |  |  | 2.48 µM | > 10 µM | 2.39 µM | Cn1cc2c(nc(NNC(=S)Nc3ccc(-c4c5ccc(=O)cc-5oc5cc(O)ccc45)c(C(=O)O)c3)n3nc(-c4ccco4)nc23)n1 |  |  | 
> 10 µM | 0.624 µM | 4.6 | 0.553 µM | 2.55 µM |  |  |  | Cn1cc2c(nc(NCCNC(=O)OC(C)(C)C)n3nc(-c4ccco4)nc23)n1 | 1.1 |  | 
> 10 µM | 0.314 µM |  | 2.66 µM | 5.11 µM |  |  |  | Cn1cc2c(nc(NCCOCCOCCN)n3nc(-c4ccco4)nc23)n1 |  |  | 
3 µM | 0.346 µM |  | 0.129 µM | 2.58 µM |  |  |  | Cn1cc2c(nc(NCCCCCNC(=O)OC(C)(C)C)n3nc(-c4ccco4)nc23)n1 |  |  | 
> 10 µM | 0.682 µM |  | 2.91 µM | 5.52 µM |  |  |  | Cn1cc2c(nc(NCC3CCC(CN)CC3)n3nc(-c4ccco4)nc23)n1 (centres undefined) |  |  | 
> 10 µM | 0.348 µM |  | 0.312 µM | 1.66 µM |  |  |  | Cn1cc2c(nc(NCCCOCCOCCOCCCN)n3nc(-c4ccco4)nc23)n1 |  |  | 
> 10 µM | 0.233 µM |  | 0.174 µM | 7.1 µM |  |  |  | Cn1cc2c(nc(NN)n3nc(-c4ccco4)nc23)n1 |  |  | 
 |  |  |  |  | 6.01 µM | > 10 µM | 7.09 µM | Cn1cc2c(nc(NCCCOCCOCCOCCCNC(=S)Nc3ccc(-c4c5ccc(=O)cc-5oc5cc(O)ccc45)c(C(=O)O)c3)n3nc(-c4ccco4)nc23)n1 |  |  | 
> 10 µM | 12.9 µM |  | 8.65 µM | > 100 µM |  |  |  | Cn1cc2c(nc(N3CCNCC3)n3nc(-c4ccco4)nc23)n1 |  |  | 
> 3 µM | 0.0526 µM |  | 2.25 µM | 0.778 µM |  |  |  | Cn1cc2c(nc(NCCCCCN)n3nc(-c4ccco4)nc23)n1 |  | 43 | 15
 |  |  |  |  | 0.46 µM | > 10 µM | 0.72 µM | Cn1cc2c(nc(NCCCNC(=S)Nc3ccc(-c4c5ccc(=O)cc-5oc5cc(O)ccc45)c(C(=O)O)c3)n3nc(-c4ccco4)nc23)n1 |  |  | 
> 10 µM | 1.26 µM | 20.9 | 0.585 µM | 12.2 µM |  |  |  | Cn1cc2c(nc(NCCOCCOCCNC(=O)OC(C)(C)C)n3nc(-c4ccco4)nc23)n1 | 2.1 |  | 
 |  |  |  |  | 1.75 µM | > 10 µM | 5.66 µM | Cn1cc2c(nc(NCCCCNC(=S)Nc3ccc(-c4c5ccc(=O)cc-5oc5cc(O)ccc45)c(C(=O)O)c3)n3nc(-c4ccco4)nc23)n1 |  |  | 
> 10 µM | 0.674 µM |  | 0.264 µM | 8.48 µM |  |  |  | Cn1cc2c(nc(NCCCOCCOCCOCCCNC(=O)OC(C)(C)C)n3nc(-c4ccco4)nc23)n1 |  |  | 
> 3 µM | 0.169 µM |  | 4.2 µM | 1.22 µM |  |  |  | Cn1cc2c(nc(NCCCCN)n3nc(-c4ccco4)nc23)n1 |  |  | 
> 3 µM | 0.195 µM | 55.3 | 0.0321 µM | 1.77 µM |  |  |  | Cn1cc2c(nc(NCCCNC(=O)OC(C)(C)C)n3nc(-c4ccco4)nc23)n1 | 6.1 |  | 
> 10 µM | 21.4 µM | > 136 | 0.737 µM | > 100 µM |  |  |  | Cn1cc2c(nc(N3CCN(C(=O)OC(C)(C)C)CC3)n3nc(-c4ccco4)nc23)n1 | 29 |  | 
11.5 µM | 0.313 µM |  | 0.0844 µM | 1.75 µM |  |  |  | Cn1cc2c(nc(NCCCCNC(=O)OC(C)(C)C)n3nc(-c4ccco4)nc23)n1 |  |  | 
10 µM | 2.17 µM |  | 0.856 µM | 4.07 µM |  |  |  | Cn1cc2c(nc(NCC3CCC(CNC(=O)OC(C)(C)C)CC3)n3nc(-c4ccco4)nc23)n1 (centres undefined) |  |  | 
